Results from ChEMBL document CHEMBL1139747, “Pyridine-2-propanoic acids: Discovery of dual PPARalpha/gamma agonists as antidiabetic agents” (Bioorg Med Chem Lett, 2006).

Tests used:
[1] = target: T1, Peroxisome proliferator-activated receptor gamma (Homo sapiens, UniProt P37231); experiment: Agonist activity at human PPAR gamma in HepG2 cells by PPAR-GAL4 transactivation assay; format: functional, cell-based
T1 sequence (P37231 whole entry): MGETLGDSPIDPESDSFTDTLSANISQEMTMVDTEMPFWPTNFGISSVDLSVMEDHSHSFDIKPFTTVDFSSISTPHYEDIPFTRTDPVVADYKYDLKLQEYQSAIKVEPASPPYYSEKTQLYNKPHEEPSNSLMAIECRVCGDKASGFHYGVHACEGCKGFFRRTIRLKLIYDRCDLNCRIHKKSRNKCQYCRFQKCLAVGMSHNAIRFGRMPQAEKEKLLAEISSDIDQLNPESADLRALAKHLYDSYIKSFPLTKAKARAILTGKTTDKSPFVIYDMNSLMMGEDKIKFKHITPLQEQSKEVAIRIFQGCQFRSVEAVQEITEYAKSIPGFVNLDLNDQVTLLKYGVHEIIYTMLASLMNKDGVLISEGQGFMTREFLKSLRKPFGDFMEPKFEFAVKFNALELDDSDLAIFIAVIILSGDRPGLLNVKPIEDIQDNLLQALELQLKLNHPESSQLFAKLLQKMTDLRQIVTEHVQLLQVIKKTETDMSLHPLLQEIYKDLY

[2] = target: T2, Peroxisome proliferator-activated receptor alpha (Homo sapiens, UniProt Q07869); experiment: Agonist activity at human PPAR alpha in HepG2 cells by PPAR-GAL4 transactivation assay; format: functional, cell-based
T2 sequence (Q07869 whole entry): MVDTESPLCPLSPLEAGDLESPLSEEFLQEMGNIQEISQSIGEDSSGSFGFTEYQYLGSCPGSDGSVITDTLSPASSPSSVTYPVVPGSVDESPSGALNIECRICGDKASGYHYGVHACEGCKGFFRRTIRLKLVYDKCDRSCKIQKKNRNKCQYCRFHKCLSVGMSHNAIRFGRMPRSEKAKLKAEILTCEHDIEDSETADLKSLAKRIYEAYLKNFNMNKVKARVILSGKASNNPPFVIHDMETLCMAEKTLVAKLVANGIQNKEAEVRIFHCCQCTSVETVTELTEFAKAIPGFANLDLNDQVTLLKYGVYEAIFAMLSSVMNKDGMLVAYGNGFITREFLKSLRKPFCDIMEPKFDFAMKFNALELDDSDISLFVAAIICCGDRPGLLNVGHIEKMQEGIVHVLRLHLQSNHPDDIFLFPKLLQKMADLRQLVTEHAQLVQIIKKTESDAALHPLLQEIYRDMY

[3] = target: T3, Peroxisome proliferator-activated receptor alpha (Homo sapiens) (UniProt Q07869); experiment: Agonist activity at human PPAR alpha in HepG2 cells by PPAR-GAL4 transactivation assay relative to GW-2331; format: functional, cell-based
T3 sequence (whole entry): T2 sequence (Q07869 whole entry)
How it was run: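 Human PPARα–GAL4 chimera in HepG2 cells, transactivation read-out. Compounds titrated. EC50 taken as the concentration giving half of the compound's own maximal response. Percent maximal activation expressed relative to GW2331 as the standard full agonist. Where no plateau was reached, only maximal activity was reported.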

[4] = target: T1, Peroxisome proliferator-activated receptor gamma; experiment: Displacement of radiolabeled darglitazone from human PPAR gamma by SPA assay
[5] = target: T2, Peroxisome proliferator-activated receptor alpha; experiment: Displacement of radiolabeled GW-2331 from human PPAR alpha by SPA assay
[6] = tested on: Mus musculus; experiment: Increase in body weight in db/db mouse at 30 mg/kg, po after 8 day; format: functional
[7] = tested on: Mus musculus; experiment: Reduction of plasma triglycerides in db/db mouse at 3 mg/kg, po after 8 day; format: functional; design: scale not given: the % may be the effect or the level left
[8] = tested on: Mus musculus; experiment: Reduction of hematocrit in db/db mouse at 3 mg/kg, po after 8 day; format: functional; design: scale not given: the % may be the effect or the level left
[9] = tested on: Mus musculus; experiment: Reduction of plasma triglycerides in db/db mouse at 30 mg/kg, po after 8 day; format: functional; design: scale not given: the % may be the effect or the level left
[10] = tested on: Mus musculus; experiment: Reduction of hematocrit in db/db mouse at 30 mg/kg, po after 8 day; format: functional; design: scale not given: the % may be the effect or the level left
[11] = tested on: Mus musculus; experiment: Reduction of plasma glucose in db/db mouse at 30 mg/kg, po after 8 day; format: functional; design: scale not given: the % may be the effect or the level left
[12] = target: T3, Peroxisome proliferator-activated receptor alpha (Homo sapiens); settings: 100 uM
[13] = tested on: Mus musculus; experiment: Increase in body weight in db/db mouse at 3 mg/kg, po after 8 day; format: functional
[14] = tested on: Mus musculus; experiment: Reduction of plasma glucose in db/db mouse at 3 mg/kg, po after 8 day; format: functional; design: scale not given: the % may be the effect or the level left
[15] = Clearance in iv dosed Sprague-Dawley rat; format: ADME, organism-based; settings: in vivo
How it was run: (§1)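 Male Sprague–Dawley rats were given the compound both orally and intravenously. Clearance comes from the iv leg. Half-life and AUC come from the oral leg, with AUC reported dose-normalized. Oral bioavailability compares the oral and iv exposures.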

[16] = Oral bioavailability in Sprague-Dawley rat; format: ADME, organism-based; settings: in vivo; how it was run: as §1
[17] = Half life in orally dosed Sprague-Dawley rat; format: ADME, organism-based; settings: in vivo, po; how it was run: as §1
[18] = AUC in orally dosed Sprague-Dawley rat; format: ADME, organism-based; settings: plasma, po; how it was run: as §1

Structure (SMILES) | EC50 [1] | EC50 [2] | Activity [3] | Ki [5] | other results
Cc1oc(-c2ccc(Cl)cc2)nc1CCOc1ccc(CC2(C(=O)O)CCCO2)nc1 (stereo unspecified) | 130 nM | 48 nM | 122% | – | –
COC(Cc1ccc(OCCc2nc(-c3ccccc3)oc2C)cn1)C(=O)O (stereo unspecified) | 280 nM | 3140 nM | 95% | 3700 nM | Ki [4]: 348 nM
CCOC(Cc1ccc(OCCc2nc(-c3ccccc3)oc2C)cn1)C(=O)O (stereo unspecified) | 129 nM | 1230 nM | 100% | 2000 nM | Ki [4]: 73 nM
CN(CCOc1ccc(CC2SC(=O)NC2=O)cc1)c1ccccn1 (stereo unspecified) [ROSIGLITAZONE] | – | – | – | – | Activity [6]: 17.4%; Activity [7]: 83%; Activity [8]: 1.2%; Activity [9]: 106%; Activity [10]: 5.2%; Activity [11]: 74%; inhibition [12]: 45%; Activity [13]: 9.5%; Activity [14]: 51%
Cc1cccc(-c2nc(CCOc3ccc(CC4(C(=O)O)CCCO4)nc3)c(C)o2)c1 (stereo unspecified) | 12 nM | 867 nM | 93% | – | –
Cc1oc(-c2ccccc2)nc1CCOc1ncc(CC2(C(=O)O)CCCO2)cn1 (stereo unspecified) | 2500 nM | > 10000 nM | 58% | – | –
COc1cccc(-c2nc(CCOc3ccc(CC4(C(=O)O)CCCO4)nc3)c(C)o2)c1 (stereo unspecified) | 5 nM | 1570 nM | 98% | – | –
COC(C)(Cc1ccc(OCCc2nc(-c3ccccc3)oc2C)cn1)C(=O)O (stereo unspecified) | 335 nM | 882 nM | 114% | 4800 nM | Ki [4]: 1600 nM
CCOC(Cc1ccc(OCCCc2nc(-c3ccccc3)oc2C)cn1)C(=O)O (stereo unspecified) | – | 886 nM | 76% | 840 nM | –
COc1ccc(-c2nc(CCOc3ccc(CC4(C(=O)O)CCCO4)nc3)c(C)o2)cc1 (stereo unspecified) | 105 nM | 437 nM | 95% | 840 nM | –
Cc1oc(-c2ccccc2)nc1CCOc1ccc(CC2(C(=O)O)CCCO2)nc1 (stereo unspecified) | – | – | 90% | – | –
Cc1oc(-c2ccccc2)nc1CCOc1cnc(CC2(C(=O)O)CCCO2)cn1 (stereo unspecified) | 156 nM | 1890 nM | 77% | 3490 nM | Ki [4]: 160 nM
Cc1oc(-c2ccccc2)nc1CCOc1ccc(C[C@]2(C(=O)O)CCCO2)nc1 | – | – | 97% | – | Activity [6]: 20.5%; Activity [7]: 105%; Activity [8]: 4.3%; clearance [15]: 16.7 mL/min/kg; Activity [9]: 119%; Activity [10]: 4.4%; Activity [11]: 94%; Activity [13]: 15.5%; bioavailability [16]: 58%; Activity [14]: 74%; half-life [17]: 1.6 h; AUC [18]: 1200 ng·h/mL
Cc1oc(-c2ccccc2)nc1CCOc1ccc(CC2(C(=O)O)CCCCO2)nc1 (stereo unspecified) | > 10000 nM | > 10000 nM | 5% | – | –
Cc1oc(-c2ccccc2)nc1CCOc1ccc(C[C@@]2(C(=O)O)CCCO2)nc1 | – | – | 6% | – | –
